In the library only some 5.1% were active in any assay of this set; here they are far more common.
M1 antag – antagonists of rat M1 muscarinic receptor; P08482; CHO-M1 cells, Fluo-4 calcium, ACh EC80 antagonist mode; stronger effect = lower value; B-score at 10 µM; hit rate 3.4% among 64,000;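 active = calcium fluorescence response, raw or row-and-column corrected B-score, differing from the plate sample mean either way at a set confidence level, mostly lower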
Hsp90 inh – displaces geldanamycin probe from tumor Hsp90; P07900; NCI-N417 lysate Hsp90, Cy3B-geldanamycin FP displacement; inhibition, % at 30 µM; hit rate 0.35% among 64,000; AID 429;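 active = inhibition above 50%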;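 also: 0% = tracer plus lysate wells and 100% = tracer alone without lysate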
E coli WT exp – blocks growth of wild type E. coli BW25113. hit rate 0.15% among 98,000. AID 710. OD600 absorbance. growth inhibition, % at 100 µM;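 active = growth inhibition above about 50% at one test dose, limit read from the data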;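 also: growth measured after 20 h incubation at 37 °C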
M1 agonist – activates the M1 muscarinic receptor | CHO-M1 cells, Fluo-4 calcium fluorescence, agonist mode; stronger effect = higher value | B-score at 10 µM | hit rate 3% among 64,000 | AID 626;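 active = fluorescence rise, raw or as B-score row- and column-corrected plate score, outside the 99.7% band of its plate's samples, either direction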
BAP1 inh – inhibitors of human BAP1 deubiquitinase | calls only at 20 µM | hit rate 0.48% among 72,000 | recombinant BAP1, Ub-AMC hydrolysis fluorescence kinetic; stronger effect = lower value | Q92560;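 active = activity remaining at or below 50% of control, provided the compound also passes the data quality filters; inactive = the rest, including low values that fail the filters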;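 also: 100% = DMSO wells rate and 0% = substrate alone blank rate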
Target sequence (Q92560 whole entry, looked up): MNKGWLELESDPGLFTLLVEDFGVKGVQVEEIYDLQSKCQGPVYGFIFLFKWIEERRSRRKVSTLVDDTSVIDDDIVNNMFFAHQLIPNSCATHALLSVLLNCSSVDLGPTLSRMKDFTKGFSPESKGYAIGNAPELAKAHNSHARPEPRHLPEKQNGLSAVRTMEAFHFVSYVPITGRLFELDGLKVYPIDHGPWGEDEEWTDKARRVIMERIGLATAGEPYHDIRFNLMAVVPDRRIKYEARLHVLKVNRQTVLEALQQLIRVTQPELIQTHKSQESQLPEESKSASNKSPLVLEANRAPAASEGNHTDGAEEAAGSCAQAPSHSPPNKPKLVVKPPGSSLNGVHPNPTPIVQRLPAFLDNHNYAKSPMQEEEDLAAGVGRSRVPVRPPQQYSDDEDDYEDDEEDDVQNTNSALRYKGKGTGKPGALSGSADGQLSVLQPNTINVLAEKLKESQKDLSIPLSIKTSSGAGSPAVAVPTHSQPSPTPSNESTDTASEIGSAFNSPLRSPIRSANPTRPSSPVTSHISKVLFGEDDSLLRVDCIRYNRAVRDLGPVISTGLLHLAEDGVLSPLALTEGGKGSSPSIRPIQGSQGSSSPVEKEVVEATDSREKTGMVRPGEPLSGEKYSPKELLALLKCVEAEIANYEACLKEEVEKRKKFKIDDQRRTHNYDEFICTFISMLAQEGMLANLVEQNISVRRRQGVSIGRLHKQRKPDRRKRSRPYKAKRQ
tolC growth inh – blocks growth of E. coli BW25113 tolC mutant; hit rate 2.2% among 65,000; AID 573; OD615; growth inhibition, % at 10 µM (by protocol);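 active = growth inhibition at or above a cutoff equal to the mean over every tested compound plus 3 SD, cut at about 60% in these data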;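 also: growth measured after 20 h incubation at 37 °C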
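Test system – E. coli BW25113 ΔtolC::kan, tolC deletion mutant strain · Detection – OD at 615 nm · Buffer or medium – LB with kanamycin 50 µg/mL · Times – 20 h compound exposure of bacteria at 37 °C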
An asterisk follows results filed as active; i = inactive; . = not tested or not shown; + = active, no number.

SMILES	M1 antag	Hsp90 inh	E coli WT exp	M1 agonist	BAP1 inh	tolC growth inh
Brc1ccccc1Cn1c(-c2cncs2)nc2ccccc21	-0.436	-4.0	-1.0	0.776	i	62.4*
Clc1ccc(Cn2ncc3c(N4CCCC4)ncnc32)cc1	.	-0.2	5.0	.	i	26.4
CC(=O)c1c(C)n([O-])c2cc(C)ccc2[n+]1=O	-0.103	-1.4	46.0	-0.755	i	91.5*
CSc1nc(C)cc(-n2ccc(=O)[nH]c2=O)n1	1.05*	-1.8	1.0	-0.244	i	-8.8
Cc1ccc(-n2nnnc2SCC(=O)c2cc(C)n(-c3cc(C)on3)c2C)cc1	0.825*	-3.9	-11.0	0.966	.	-0.7
Cc1cccc(Cc2c(C)nc3c(C(=O)NCc4ccco4)cnn3c2C)c1	0.0675	-2.7	7.0	1.18	.	75.2*
Cc1cc(NC(=O)Cn2nnc3sc4c(c3c2=O)CCC(C(C)(C)C)C4)no1 (stereo not given)	0.0226	-4.4	1.0	-0.185	i	76.0*
CC1CC(C)CN(S(=O)(=O)c2ccc(C(=O)Nc3nnc(-c4cccs4)o3)cc2)C1 (stereo not given)	-0.671	-2.0	4.0	0.284	i	99.4*
CC1(C)CC(=O)C2=C(C1)Nc1ccccc1NC2c1cccc(Cl)c1 (stereo not given)	.	.	.	.	i	.
O=C(CSc1nnc(Cc2ccccc2)n1C1CCCCC1)N1CCOCC1	1.12*	0.2	12.0	0.852	i	-4.9
Cc1ccc(S(=O)(=O)c2c(C)nn(C(C)(C)C)c2OC(=O)C(C)(C)C)cc1	-0.313	-1.5	-6.0	-0.197	i	41.1
Cc1cc(C)c(OCC(O)CNC(C)(C)CC(C)(C)C)c(C)c1 (stereo not given)	.	.	.	.	i	.
c1ccc(CSc2nnc(-c3ccco3)n2Cc2ccco2)cc1	-0.515	.	5.0	-0.462	.	13.0
Cc1cc2c(=O)oc(-c3cccc4ccccc34)nc2s1	.	.	.	.	i	.
CC1CN(c2nc3c(c(=O)n(Cc4ccc(Cl)c(Cl)c4)c(=O)n3C)n2C)CC(C)O1 (stereo not given)	-0.27	-0.2	-1.0	0.0304	i	86.8*
[O-][N+](=Cc1cccc(Br)c1)c1ccccc1	.	.	.	.	i	.
CCCN(CCC)C(=O)CSc1nc2ccccc2c(=O)n1C1CCCC1	-0.401	-0.9	-13.0	1.21	i	77.3*
CCOCCCN1CC(C(=O)NCCc2ccccc2)CC1=O (stereo not given)	2.2*	-2.3	-8.0	0.292	i	-12.3
COc1cc(-c2nc(-c3cccc(C)c3)no2)cc(OC)c1OC	.	-3.0	.	.	i	67.3*
Cc1[nH]c2ccccc2c1C(C[N+](=O)[O-])c1cc(Cl)c2c(c1)OCO2 (stereo not given)	.	.	.	.	i	.
NC(=O)CSc1nc2c(c(=O)n1-c1ccccc1)C1(CCCC1)Cc1ccccc1-2	.	.	.	.	i	.
CCCCCOC(=O)c1ccc(NC(=O)c2ccco2)cc1	0.666	-4.0	-2.0	0.0131	i	98.6*
CCn1c(=O)cc(SCC(=O)N2CCOCC2)c2ccccc21	-1.13	0.4	1.0	-0.613	i	1.1
O=C(CCc1ccccc1)Nc1nnc(-c2cccs2)o1	-0.666	-1.5	2.0	0.0915	i	8.7
COc1ccccc1-c1cc(C(=O)NC(C)c2ccccc2)no1 (stereo not given)	0.289	-1.0	-28.0	-0.775	i	71.8*
SMILES	M1 antag	Hsp90 inh	E coli WT exp	M1 agonist	BAP1 inh	tolC growth inh
COC(=O)CSc1ccc(C#N)c(SCC(=O)OC)c1	.	.	2.0	.	.	.
CC(=O)Oc1c(S(=O)(=O)c2ccc(C)cc2)c(C)nn1C(C)(C)C	2.29*	-0.9	-1.0	3.47	i	-3.9
COc1ccc(S(=O)(=O)NC(CC(=O)N2CCc3ccccc32)c2ccco2)cc1 (stereo not given)	.	3.3	-2.0	.	i	24.4
CCOc1ccc(NCC(=O)Nc2ccc(C)cc2C)cc1	-0.45	52.1*	-4.0	0.0582	i	-8.5
Cc1ccc2cc(C(c3nnnn3C3CCCC3)N(Cc3cccnc3)Cc3ccco3)c(=O)[nH]c2c1 (stereo not given)	-0.184	0.9	-16.0	-0.175	i	65.3*
CCOc1cc(-c2c(C#N)c(N)nc3c2CCCC3C)ccc1O (stereo not given)	-0.456	-3.4	2.0	0.189	i	86.5*
COCCn1nnnc1C(c1cc2ccc(OC)cc2[nH]c1=O)N1CCN(C2CCCCC2)CC1 (stereo not given)	-0.568	-5.2	-2.0	-0.696	.	-14.8
N=c1n(Cc2ccccc2)c2ccccc2n1CC(O)COc1ccccc1 (stereo not given)	-0.882	0.3	23.0	-0.691	i	62.7*
O=C(Nc1ccccn1)c1cccnc1	-0.84	-1.7	4.0	-0.133	i	-14.7

Screening results as filed in PubChem BioAssay.
